Assay results: PubChem BioAssay AID2632 (Broad Institute, 2010)

System: T. cruzi in NIH3T3, immunofluorescence replication, 4 d
Assay: T. cruzi intracellular replication inhibition, static vs lytic, late-stage follow-up, mechanism study for T. cruzi infection inhibitor project, imaging, immunofluorescence, NIH3T3 host cells (AID 2632)
Details: active compounds read low
Summary of the method: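 Material: T. cruzi-infected NIH3T3 cells; reagent: T. cruzi trypomastigotes at 100 parasites per host cell; dosing: one dose, 10× IC50; schedule: 2 h parasite infection, then 4-day compound exposure; detection: immunofluorescence imaging with anti-T. cruzi antibody and DAPI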

SMILES: CC(C)(C)OC(=O)N/N=C\c1ccc([N+](=O)[O-])s1
- percent infected cells with replication (at 27 µM): 2%

SMILES: COC(=O)N/N=C/c1ccc([N+](=O)[O-])o1
- percent infected cells with replication (at 4.69 µM): 8%

SMILES: CC(=O)c1cccc(CN2CCCC(CCC(=O)NCc3ccc(F)c(F)c3)C2)c1 (configuration not stated)
- percent infected cells with replication (at 0.7 µM): 8%

SMILES: CCCn1ncc(CN2CCCC(C(=O)c3cccc(OC(C)C)c3)C2)c1C (configuration not stated)
- percent infected cells with replication (at 0.54 µM): 4%

SMILES: O=C(NCC1CCCN(Cc2cccc(C(F)(F)F)c2)C1)c1ccc(F)cc1 (configuration not stated)
- percent infected cells with replication (at 1.11 µM): 2%

SMILES: CC(C)c1cccc(OCCCCN(C)C)c1
- percent infected cells with replication (at 5.87 µM): 0%

SMILES: O=S(=O)(NCC(c1cccnc1)N1CCN(c2ccc(F)cc2)CC1)c1ccccc1 (configuration not stated)
- percent infected cells with replication (at 0.66 µM): 0%

SMILES: CCOc1ccc2oc(=O)cc(CN3CCN(Cc4ccccc4)CC3)c2c1
- percent infected cells with replication (at 2.16 µM): 0%

SMILES: Fc1ccc(CCNCc2ccc(Cl)c(Cl)c2)cc1
- percent infected cells with replication (at 1.22 µM): 0%

SMILES: OC(COc1ccc2ccccc2c1Br)Cn1ccnc1 (configuration not stated)
- percent infected cells with replication (at 5.01 µM): 2%

SMILES: O=C(Cc1cn(Cc2cccc(Cl)c2)c2ccccc12)N1CCCCCC1
- percent infected cells with replication (at 17.5 µM): 2%

SMILES: COCc1cc(CN2CCCC(CNC(=O)c3ccc(F)cc3)C2)ccc1OC (configuration not stated)
- percent infected cells with replication (at 1.18 µM): 0%

SMILES: CN(Cc1ccccc1)C(=O)C1CCCN(Cc2cccc(Cl)c2)C1 (configuration not stated)
- percent infected cells with replication (at 1.1 µM): 0%

SMILES: CC(C)Oc1cccc(C(=O)C2CCCN(Cc3cnc(N4CCCC4)s3)C2)c1 (configuration not stated)
- percent infected cells with replication (at 1.4 µM): 2%

SMILES: CC(C)Oc1cccc(C(=O)C2CCCN(Cc3cnn(C(C)C)c3)C2)c1 (configuration not stated)
- percent infected cells with replication (at 0.38 µM): 0%

SMILES: CCc1ccc2nc(N(CCN(C)C)C(=O)c3ccc4ncsc4c3)sc2c1
- percent infected cells with replication (at 0.87 µM): 2%

SMILES: CC1CC(C)CN(CCOCCSc2ccccc2)C1 (configuration not stated)
- percent infected cells with replication (at 0.89 µM): 2%

SMILES: COc1ccccc1/C=C/C(=O)OCCCN(C)C
- percent infected cells with replication (at 7.93 µM): 6%

SMILES: Cc1ccc(NC(=O)CCC(=O)N/N=C/c2ccc([N+](=O)[O-])o2)cc1C
- percent infected cells with replication (at 0.16 µM): 0%

SMILES: O=C(CNc1cccc2ccccc12)N/N=C/c1ccc([N+](=O)[O-])o1
- percent infected cells with replication (at 0.64 µM): 6%

SMILES: CC(C)=CCCC(C)CN(C)CCc1ccccn1 (configuration not stated)
- percent infected cells with replication (at 0.83 µM): 2%

SMILES: CC1CCCN(C(=O)Cc2cn(Cc3cccc(Cl)c3)c3ccccc23)C1 (configuration not stated)
- percent infected cells with replication (at 17.9 µM): 0%

SMILES: COc1cc(C(=O)NCCC(C)C)ccc1OCc1ccc(Cl)cc1Cl
- percent infected cells with replication (at 13 µM): 0%

SMILES: CSc1ccc(CN2CCCC(CNC(=O)c3ccc(F)cc3)C2)cc1 (configuration not stated)
- percent infected cells with replication (at 1.2 µM): 6%

SMILES: CCn1ncc(CN2CCCC(C(=O)c3cccc(OC(C)C)c3)C2)c1C (configuration not stated)
- percent infected cells with replication (at 0.32 µM): 2%

SMILES: Cc1ccccc1OCCCCCn1ccnc1
- percent infected cells with replication (at 5.3 µM): 4%

SMILES: COc1ccc(CCN(C)C(=O)C2CCCN(Cc3ccc(OC)c(OC)c3)C2)cc1OC (configuration not stated)
- percent infected cells with replication (at 1 µM): 6%
